The values that follow come from ChEMBL document CHEMBL1127497, “Studies on antiulcer drugs. 7. 2-Guanidino-4-pyridylthiazoles as histamine H2-receptor antagonists with potent gastroprotective effects against nonsteroidal antiinflammatory drug-induced injury” (J Med Chem, 1994).

Broadly, the inhibition is the relative decrease from the control value, in per cent. A higher inhibition goes with a strong effect. In general, ED50 refers to the dose at which the effect has come halfway, by size or by number of responders. The low end stands for an effect at a small dose, the high end for a need for a large dose. The term IC50 denotes the midpoint of a concentration-inhibition curve.

The target of assay [1] is Histamine H2 receptor (Cavia porcellus) (UniProt P47747). The assay is described as follows: H2 receptor antagonistic activity against histamine stimulated chronotropic response in isolated guinea pig right atrium at 1x10E-6 g/mL. In kind it is functional, tissue-based. The following applies: Cardiac atrium. A digest of the protocol: (§1)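 Guinea pig atrial strip under 0.3–0.6 g tension in Tyrode solution, 30 °C, gassed with 95% O2-5% CO2. Beating rate recorded. Histamine HCl 1 × 10-6 g/mL given; after washout, test compound added (single-concentration screen 1 × 10-6 g/mL) and histamine response compared before and 30 min after dosing. IC50 from three doses by probit analysis, three atria per dose.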

Assay [2] deals with Rattus norvegicus. Kind of assay: Inhibition of aspirin induced gastric lesions in rats after peroral dose of 32 mg/kg. The class given is functional. The conditions noted are these: Stomach, route oral. A digest of the protocol:
(§2)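 Male SD rats (~200 g), fasted 24 h. Test compound given orally in 0.1% MC, then aspirin 200 mg/kg in 0.2 N HCl/0.1% MC (10 mL/kg) orally 30 min later. Rats killed 1 h after aspirin. Ulcer index is the summed lesion length (mm); % inhibition is relative to controls. Seven rats per group for screening; ED50 by probit from three doses, ten rats per dose.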

The subject of assay [3] is Rattus norvegicus. Kind of assay: Inhibition of histamine stimulated gastric acid secretion in lumen perfused anaesthetized rats after 1 mg/kg intravenous dose. The class given is functional. The following applies: Stomach. The procedure, abridged: (§3)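 Male SD rats (~250 g), fasted 24 h, urethane 1.25 g/kg ip. Stomach lumen perfused with saline; perfusate titrated with 25 mM NaOH. Histamine infused iv at 3 mg/kg/h. At plateau, compound given iv at 1 mg/kg. Result expressed as maximal inhibition of acid output; n = 2.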

The species entered for assay [4] is Canis familiaris. Kind of assay: animal or person. The following applies: Canis lupus familiaris, Stomach, po, read-out: Inhibition.
The test system of assay [5] is Canis familiaris. The assay is described as follows: Evaluated against tetragastrin stimulated gastric acid secretion in conscious Hiedenhain-pouch dogs at a dose of 0.32 mg/Kg, po. In kind it is functional. The conditions noted are these: Canis lupus familiaris, Stomach. A digest of the protocol: (§4)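 Beagle Heidenhain-pouch dogs, 8–13 kg, oral dosing. Acid concentration titrated to pH 7 with 0.1 N NaOH; total acid output is volume × concentration. Change is relative to predosing output. ED50 by probit from three or four doses, three or four dogs per dose.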

Assay [6] relates to Canis familiaris. Kind of assay: Effective dose against tetragastrin stimulated gastric acid secretion in conscious Hiedenhain-pouch dogs after peroral administration. In kind it is functional. The following applies: Canis lupus familiaris, Stomach, po. A digest of the protocol:
as §4

Another assay has as its target Histamine H2 receptor (Cavia porcellus, UniProt P47747). Kind of assay: Compound was tested for H2 receptor antagonistic activity against histamine stimulated chronotropic response in isolated guinea pig right atrium. In kind it is functional, tissue-based, Cardiac atrium. The procedure, abridged:
as §1

Assay [7] concerns Rattus norvegicus. The assay is described as follows: Effect on gastric mucosal blood flow 30 minutes after administration of HCl and aspirin after drug dosing at 100 mg/kg intragastrically. The class given is functional, Gastric mucosa. The conditions noted are these: route intragastric. The procedure, abridged:
(§5)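 Male rats, five per group, test drug suspended in 0.1% MC given intragastrically. Aspirin 200 mg/kg in 0.2 N HCl/0.1% MC (0.2 mL) given ig 15 min later. […] Reported as mean ± SEM and % of initial.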

The test system of assay [8] is Rattus norvegicus. Kind of assay: Effect on gastric mucosal blood flow 60 minutes after administration of HCl and aspirin after drug dosing at 100 mg/kg intragastrically. The class given is functional, Gastric mucosa. The following applies: route intragastric. The procedure, abridged: as §5
Assay [9] has as its system Rattus norvegicus. Kind of assay: Effect on gastric mucosal blood flow at basal value which is 15 minutes before dosing of drugs at 100 mg/kg intragastrically. In kind it is functional, Gastric mucosa. The conditions noted are these: route intragastric. A digest of the protocol: as §5
Assay [10] has as its system Rattus norvegicus. Kind of assay: Effect on gastric mucosal blood flow 15 minutes before dosing of HCl and aspirin after drug dosing at 100 mg/kg intragastrically. In kind it is functional, Gastric mucosa. The conditions noted are these: route intragastric. The procedure, abridged: as §5
Assay [11] concerns Rattus norvegicus. The assay is described as follows: Effective dose against aspirin induced gastric lesions in rats after peroral administration. In kind it is functional. The conditions noted are these: Stomach, po. A digest of the protocol:
as §2

Assay [12] has as its system Rattus norvegicus. The assay is described as follows: Evaluated against histamine stimulated gastric acid secretion in lumen perfused anaesthetized rats after 1 mg/kg intravenous dose. The class given is functional. The conditions noted are these: Stomach. A digest of the protocol: as §3
Assay [13] has as its system Rattus norvegicus. The assay is described as follows: Evaluated for inhibition of basal gastric acid secretion on pyolus-ligated rats after intraduodenal administration. The conditions noted are these: Stomach, id.
Assay [14] relates to Canis familiaris. The assay is described as follows: Evaluated against tetragastrin stimulated gastric acid secretion in conscious Hiedenhain-pouch dogs at a dose of 0.32 mg/kg, po. In kind it is functional. The following applies: Canis lupus familiaris, Stomach. A digest of the protocol: as §4
In assay [15] the test system is Rattus norvegicus. The assay is described as follows: Evaluated against aspirin induced gastric lesions in rats after peroral dose of 100 mg/kg. The following applies: Stomach, route oral. The class given is functional. The procedure, abridged:
as §2

For assay [16], the system named is Rattus norvegicus. The assay is described as follows: Effective dose against indomethacin induced gastric lesions in rats after peroral administration. In kind it is functional. The following applies: Stomach, po. A digest of the protocol:
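Male SD rats (~200 g), fasted 24 h, dosed orally with test compound in 0.1% MC, ten per group. Indomethacin 5 mg/kg in 0.1% MC given orally 30 min later, then 0.35 N HCl (5 mL/kg) orally after 1 h. Killed 1 h after that. Ulcer index is the summed lesion length. ED50 by probit from three doses.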

Assay [17] relates to Rattus norvegicus. Kind of assay: Effect on gastric mucosal blood flow 15 minutes before dosing of HCl and aspirin after drug dosing at 32 mg/kg intragastrically. In kind it is functional, Gastric mucosa. The following applies: route intragastric. A digest of the protocol:
as §5

Assay [18] has as its system Rattus norvegicus. The assay is described as follows: Effect on gastric mucosal blood flow 30 minutes after administration of HCl and aspirin after drug dosing at 10 mg/kg intragastrically. The class given is functional, Gastric mucosa. The following applies: route intragastric. A digest of the protocol: as §5
Assay [19] concerns Rattus norvegicus. Kind of assay: Effect on gastric mucosal blood flow 30 minutes after administration of HCl and aspirin after drug dosing at 32 mg/kg intragastrically. The class given is functional, Gastric mucosa. The following applies: route intragastric. The procedure, abridged:
as §5

The test system of assay [20] is Rattus norvegicus. Kind of assay: Effect on gastric mucosal blood flow 60 minutes after administration of HCl and aspirin after drug dosing at 10 mg/kg intragastrically. The class given is functional, Gastric mucosa. The conditions noted are these: route intragastric. The procedure, abridged:
as §5

In assay [21] the test system is Rattus norvegicus. Kind of assay: Effect on gastric mucosal blood flow 60 minutes after administration of HCl and aspirin after drug dosing at 32 mg/kg intragastrically. The class given is functional, Gastric mucosa. The following applies: route intragastric. The procedure, abridged:
as §5

For assay [22], the system named is Rattus norvegicus. Kind of assay: Effect on gastric mucosal blood flow at basal value which is 15 minutes before dosing of drugs at 10 mg/kg intragastrically. In kind it is functional, Gastric mucosa. The conditions noted are these: route intragastric. A digest of the protocol:
as §5

For assay [23], the system named is Rattus norvegicus. The assay is described as follows: Effect on gastric mucosal blood flow 15 minutes before dosing of HCl and aspirin after drug dosing at 10 mg/kg intragastrically. In kind it is functional, Gastric mucosa. The conditions noted are these: route intragastric. The procedure, abridged:
as §5

In assay [24] the test system is Rattus norvegicus. Kind of assay: Effect on gastric mucosal blood flow at basal value which is 15 minutes before dosing of drugs at 32 mg/kg intragastrically. The conditions noted are these: route intragastric. The class given is functional, Gastric mucosa. A digest of the protocol: as §5
Assay [25] has as its system Rattus norvegicus. Kind of assay: Evaluated for inhibition of basal gastric acid secretion in pyolus-ligated rats after intraduodenal administration. The conditions noted are these: Stomach, id.

Chain of Histamine H2 receptor (Cavia porcellus) (P47747 whole entry): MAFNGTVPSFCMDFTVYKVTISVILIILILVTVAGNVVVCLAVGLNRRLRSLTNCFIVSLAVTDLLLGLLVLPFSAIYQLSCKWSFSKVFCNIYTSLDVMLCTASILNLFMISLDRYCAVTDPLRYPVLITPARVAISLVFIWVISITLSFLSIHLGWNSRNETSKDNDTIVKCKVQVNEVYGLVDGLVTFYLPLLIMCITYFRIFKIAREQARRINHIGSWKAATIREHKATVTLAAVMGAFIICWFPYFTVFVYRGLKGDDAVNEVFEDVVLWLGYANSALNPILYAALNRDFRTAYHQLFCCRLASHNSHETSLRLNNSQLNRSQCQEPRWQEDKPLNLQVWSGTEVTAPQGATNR
Chain of Histamine H2 receptor (P47747 whole entry): as above

In assay [1], `CN/C(=N\CCSCc1nc[nH]c1C)NC#N` [CIMETIDINE] yielded an inhibition of 43%. The inhibition in vivo at 32 mg/kg with Rattus norvegicus [2] worked out at 33%. This compound registered an inhibition in vivo at 1 mg/kg in the assay with Rattus norvegicus [3] of 53%. Moreover, the inhibition in vivo at 22 mg/kg in the assay filed under Canis familiaris [4] amounted to 22%.
Turning to `CNC(=C[N+](=O)[O-])NCCSCc1ccc(CN(C)C)o1` [RANITIDINE], the inhibition in vivo at 0.32 mg/kg in the assay on Canis familiaris [5] amounted to 41%. Further, the ED50 with Canis familiaris [6] was 0.3 mg/kg; with Rattus norvegicus [11] it was > 100 mg/kg; in the assay with Rattus norvegicus [13] it was 30.5 mg/kg. The compound further showed an IC50 on Histamine H2 receptor of 3.4 µM. In assay [1], this compound returned an inhibition of 44%. Moreover, the Flow rate in the assay with Rattus norvegicus [7] is reported as 53.4 ml min-1 100g-1; in the assay with Rattus norvegicus [8], 55.4 ml min-1 100g-1; with Rattus norvegicus [9], 85.3 ml min-1 100g-1; with Rattus norvegicus [10], 82.3 ml min-1 100g-1. Moreover, the inhibition in vivo at 32 mg/kg in the assay on Rattus norvegicus [2] stood at 3%. The inhibition in vivo at 1 mg/kg with Rattus norvegicus [12] was found to be 72%.
`CC(=O)OCC(=O)NCCCOc1cccc(CN2CCCCC2)c1` [ROXATIDINE ACETATE]: the inhibition in vivo at 0.32 mg/kg with Canis familiaris [14] stood at 58%. This compound registered an inhibition in assay [1] of 76%. Further, the inhibition in vivo at 1 mg/kg in the assay on Rattus norvegicus [3] worked out at 84%. In the assay on Rattus norvegicus [15], this compound came in with an inhibition in vivo at 100 mg/kg of 31%.
In the assay on Canis familiaris [14], `CC(=O)NCc1cccc(-c2csc(N=C(N)N)n2)n1.Cl` showed an inhibition in vivo at 0.32 mg/kg of 95%. Besides, the ED50 in the assay with Canis familiaris [6] is 0.063 mg/kg; with Rattus norvegicus [16], 6.5 mg/kg; in the assay with Rattus norvegicus [11], 13.3 mg/kg; in the assay with Rattus norvegicus [25] it was 12.6 mg/kg. Besides, at Histamine H2 receptor, it took 1.3 µM to reach half-maximal inhibition (IC50). Further, the inhibition in assay [1] came to 66%. Moreover, the Flow rate in the assay with Rattus norvegicus [17] is recorded as 65.3 ml min-1 100g-1; with Rattus norvegicus [18], 67.9 ml min-1 100g-1; in the assay on Rattus norvegicus [19], 63.1 ml min-1 100g-1; in the assay on Rattus norvegicus [20], 61 ml min-1 100g-1; in the assay with Rattus norvegicus [21] it was 60.4 ml min-1 100g-1; in the assay on Rattus norvegicus [22], 70.4 ml min-1 100g-1. In addition, the Flow rate with Rattus norvegicus [23] is on record as 70.2 ml min-1 100g-1; in the assay with Rattus norvegicus [24], 58.9 ml min-1 100g-1. The same compound had an inhibition in vivo at 32 mg/kg in the assay on Rattus norvegicus [2] of 68%. This compound had an inhibition in vivo at 1 mg/kg in the assay with Rattus norvegicus [3] of 82%.
